Active and inactive are the calls of the source. No cut-off for these calls is given here.
Legend:
Staphylococcus aureus [1] = assay: Induction of biofilm disruption in Staphylococcus aureus after 24 hrs by confocal laser-scanning microscopy; assay type: functional
Summary of the method: (§1)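 Biofilms grown on glass coverslips from ~10^5 CFU/mL: S. aureus in nutrient medium + 1% glucose + 1% NaCl, 24 h; E. coli in M9 + 0.5% glycerol + 0.02% casamino acid, 72 h; stationary, 37 °C. After PBS wash, treated 24 h at 37 °C with 32 µg/mL in the same medium; media-only control. Stained with SYTO 9 (5 µM), imaged by confocal microscopy.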

Escherichia coli [2] = assay: Induction of biofilm disruption in Escherichia coli after 24 hrs by confocal laser-scanning microscopy; assay type: functional; summary of the method: as §1
Escherichia coli [3] = assay: Antibacterial activity against Escherichia coli incubated for 24 hrs; assay type: functional
Summary of the method: (§2)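 Broth microdilution: 6 h cultures diluted to ~10^5 CFU/mL in medium; compounds 2-fold serially diluted in water, mixed 1:3 with bacterial suspension. Incubated 24 h, 37 °C; OD600 read. MIC = concentration with OD similar to medium-only control. Triplicate wells, experiments repeated at least twice.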

[4] = Induction of hemolysis in human RBC incubated for 1 hr; assay type: cell-based, Erythrocyte; conditions: red blood cells
Summary of the method: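 Washed human RBCs from heparinized blood, 5 vol% in PBS, mixed 3:1 with serially diluted compounds; 1 h at 37 °C. Centrifuged; supernatant A540 read. Hemolysis % = (A−A0)/(Atotal−A0)×100, with water as 0% and 0.1 vol% Triton X-100 as full lysis.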

Staphylococcus aureus [5] = assay: Antibacterial activity against methicillin-resistant Staphylococcus aureus incubated for 24 hrs; assay type: functional
Summary of the method: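 MRSA (ATCC 33591) from a 6 h culture (~10^9 CFU/mL), diluted to ~10^5 CFU/mL in medium. Compounds in water, 2-fold serial dilutions, combined with the bacteria at 1:3 by volume and incubated 24 h at 37 °C. OD600 read. MIC is the lowest concentration whose OD matches the media-only control. Triplicate wells; experiments repeated at least twice.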

Staphylococcus aureus [6] = assay: Antibacterial activity against Staphylococcus aureus incubated for 24 hrs; assay type: functional; summary of the method: as §2
[7] = Selectivity index, ratio of HC50 for induction of hemolysis in human RBC to MIC for Staphylococcus aureus
Escherichia coli [8] = assay: Induction of membrane permeabilization in Escherichia coli at 32 ug/ml after 0 to 20 mins by propidium iodide dye based assay; assay type: functional
Summary of the method: (§3)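 Membrane permeabilization of S. aureus or E. coli followed as increase in propidium iodide fluorescence after adding compounds at 32 µg/mL.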

Staphylococcus aureus [9] = assay: Induction of membrane depolarization in Staphylococcus aureus at 32 ug/ml after 0 to 20 mins by […] dye based assay; assay type: functional
Summary of the method: (§4)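 Membrane-potential dye DiSC3(5) taken up by S. aureus or E. coli; depolarization followed as rise in dye fluorescence after adding compounds at 32 µg/mL.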

Staphylococcus aureus [10] = assay: Induction of membrane permeabilization in Staphylococcus aureus at 32 ug/ml after 0 to 20 mins by propidium iodide dye based assay; assay type: functional; summary of the method: as §3
[11] = Selectivity index, ratio of HC50 for induction of hemolysis in human RBC to MIC for Escherichia coli
Escherichia coli [12] = assay: Induction of membrane depolarization in Escherichia coli at 32 ug/ml after 0 to 20 mins by […] dye based assay; assay type: functional; summary of the method: as §4
[13] = Toxicity in HEK293 cells assessed as induction of cell death at 32 ug/ml incubated for 24 hrs by calcein AM and propidium iodide dye based fluorescence microscopy; conditions: human, hek293, 24 h
Summary of the method: (§5)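 HEK 293 cells seeded ~10^4 cells/well, treated with compounds for 24 h (16, 32 or 64 µg/mL); 0.1% Triton X positive, untreated negative control. Stained with calcein AM (2 µM) and PI (4.5 µM) 15 min at 37 °C, 5% CO2; imaged by fluorescence microscopy, 20X objective.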

Mus musculus [14] = assay: Toxicity in topically dosed mouse assessed as induction of less fur appearance at 200 mg/kg after 14 days by OECD425 guidelines based method; assay type: organism-based; conditions: in vivo, topical_or_ocular, 336 h
Mus musculus [15] = assay: Toxicity in topically dosed mouse assessed as induction of skin darkening at 200 mg/kg after 14 days by OECD425 guidelines based method; assay type: organism-based; conditions: in vivo, topical_or_ocular, 336 h
[16] = Toxicity in HEK293 cells assessed as induction of cell death at 64 ug/ml incubated for 24 hrs by calcein AM and propidium iodide dye based fluorescence microscopy; conditions: human, hek293, 24 h; summary of the method: as §5
[17] = Toxicity in HEK293 cells assessed as cell density level at 16 ug/ml incubated for 24 hrs by calcein AM and propidium iodide dye based fluorescence microscopy; conditions: human, hek293, 24 h; summary of the method: as §5
[18] = Induction of membrane hydration changes in Laurdan dye containing DPPC liposomes assessed as reduction in general polarization at 25 to 100 ug/ml by luminescence spectrometry; assay type: physicochemical
Summary of the method: (§6)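 Liposomes of 0.5 mM DPPG:DPPE (88:12) or 0.5 mM DPPC with Laurdan (lipid:dye 100:1), hydrated in PBS pH 7.4, 10 freeze–thaw cycles, sonicated 15 min at 70 °C. Compounds added in PBS (lipid:compound 7.4:1), tested at 25, 50, 100 µg/mL; emission at 440 and 490 nm (ex 350 nm), 37 °C. GP = (I440−I490)/(I440+I490).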

[19] = Induction of membrane hydration changes in Laurdan dye containing DPPG:DPPE (88:12) liposomes assessed as reduction in general polarization at 25 to 100 ug/ml by luminescence spectrometry; assay type: physicochemical; summary of the method: as §6
Staphylococcus aureus [20] = assay: Antibacterial activity against Staphylococcus aureus infected in BALB/c mouse model of superficial skin infection and biofilm formation assessed as reduction in bacterial load in skin at 40 mg/kg applied topically once daily for 4 days and measured 18 hrs after last dose by FEI field emission scanning electron microscopy relative to un-treated control; assay type: functional, organism-based
Summary of the method: (§7)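 Female BALB/c mice (6–8 weeks, 18–22 g) made neutropenic with cyclophosphamide i.p. (150 mg/kg, then 100 mg/kg 3 days later), anesthetized, backs shaved, wounded and infected with MRSA ATCC 33591. After 24 h biofilm formation, 40 mg/kg applied topically to wound once daily for 4 days (n = 5/group; untreated control). Skin collected 18 h after last dose for CFU/g; portions formalin-fixed for SEM.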

Staphylococcus aureus [21] = assay: Antibacterial activity against Staphylococcus aureus infected in BALB/c mouse model of superficial skin infection and biofilm formation assessed as reduction in bacterial load in skin at 40 mg/kg applied topically once daily for 4 days and measured 18 hrs after last dose; assay type: functional; summary of the method: as §7

SMILES | MIC (Escherichia coli [3]) | HC50 at 1 h [4] | MIC (Staphylococcus aureus [5]) | MIC (Staphylococcus aureus [6]) | further results
CCCCCCCCCCCCCC[N+](C)(C)Cc1ccccc1 |  |  |  |  | MBEC (Staphylococcus aureus [1]): Active; MBEC (Escherichia coli [2]): Active
CCCCCCCCCCNC(=O)C[N+](C)(C)CCCCCC[N+](C)(C)CC(=O)NCCCCCCCCCC.[Br-].[Br-] | 2 µg/mL | 58 µg/mL | 2 µg/mL | 2 µg/mL | 
CCCCCCNC(=O)C[N+](C)(C)CC[N+](C)(C)CC(=O)NCCCCCC.[Br-].[Br-] | 250 µg/mL | > 1000 µg/mL | 250 µg/mL | 125 µg/mL | 
CCCCCCCCCCNC(=O)C[N+](C)(C)CCCCCCCC[N+](C)(C)CC(=O)NCCCCCCCCCC.[Br-].[Br-] | 4 µg/mL | 55 µg/mL | 2 µg/mL | 2 µg/mL | 
CCCCCCCCCCNC(=O)C[N+](C)(C)CCCCCCCCCCCC[N+](C)(C)CC(=O)NCCCCCCCCCC.[Br-].[Br-] | 500 µg/mL | 50 µg/mL | 62 µg/mL | 31 µg/mL | 
CCCCCCCCNC(=O)C[N+](C)(C)CCCCCC[N+](C)(C)CC(=O)NCCCCCCCC.[Br-].[Br-] | 6 µg/mL | 300 µg/mL | 4 µg/mL | 2 µg/mL | Selectivity Index [7]: 150; Activity (Escherichia coli [8]): Active; Activity (Staphylococcus aureus [9]): Active; Activity (Staphylococcus aureus [10]): Active; Selectivity Index [11]: 50; Activity (Escherichia coli [12]): Active
CCCCCCCCNC(=O)C[N+](C)(C)CCCC[N+](C)(C)CC(=O)NCCCCCCCC.[Br-].[Br-] | 8 µg/mL | 310 µg/mL | 3.9 µg/mL | 2 µg/mL | 
CCCCCCCCCCNC(=O)C[N+](C)(C)CCCC[N+](C)(C)CC(=O)NCCCCCCCCCC.[Br-].[Br-] | 2 µg/mL | 60 µg/mL | 2 µg/mL | 2 µg/mL | Activity [13]: Toxic; Activity (Mus musculus [14]): Toxic; Selectivity Index [7]: 30; Activity (Escherichia coli [8]): Active; Activity (Staphylococcus aureus [9]): Active; MBEC (Staphylococcus aureus [1]): 31.2 to 62.5 µg/mL; Activity (Mus musculus [15]): Toxic; Activity (Staphylococcus aureus [10]): Active; Activity [16]: Toxic; Selectivity Index [11]: 30; Activity [17]: Toxic; Activity [18]: Active; Activity (Escherichia coli [12]): Active; Activity [19]: Active
CC(=O)O[C@H]1C[C@@]2(C)[C@@H](C[C@@H](O)[C@H]3[C@@]4(C)CC[C@@H](O)[C@@H](C)[C@@H]4CC[C@@]32C)/C1=C(\CCC=C(C)C)C(=O)O [FUSIDIC ACID] |  |  |  |  | Activity (Staphylococcus aureus [20]): Active; Activity (Staphylococcus aureus [21]): 2.2 log10CFU/g
CCCCCCCCCC[N+](C)(C)CCCCCCCCCC |  |  |  |  | MBEC (Staphylococcus aureus [1]): Active; MBEC (Escherichia coli [2]): Active
CCCCCCNC(=O)C[N+](C)(C)CCCC[N+](C)(C)CC(=O)NCCCCCC.[Br-].[Br-] | 125 µg/mL | > 1000 µg/mL | 125 µg/mL | 62.5 µg/mL | 

— ChEMBL document CHEMBL3860103, “Antibacterial and Antibiofilm Activity of Cationic Small Molecules with Spatial Positioning of Hydrophobicity: An in Vitro and in Vivo Evaluation” (J Med Chem, 2016)
